From PubChem BioAssay
Ecoli rRNA inh – selective bacterial rRNA inhibition in E. coli; E. coli WT GFP vs humanized-ribosome RFP mutants, fluorescence, 24 h; active compounds read low; DMSO median 0, no signal -100; GFP signal change (wild-type ribosome), % (no concentration beside the values); 1.6% of 350,000 active;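 active means significant combined selectivity score with lowered wild-type GFP, culture density cut under 30%, mutant RFP and density less affected; inactive means any of these conditions unmet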
PfHsp90 yeast 2 – reduces growth (ATP signal) of yeast expressing P. falciparum Hsp90 | S. cerevisiae expressing PfHsp90, BacTiter-Glo ATP, 48 h; yeast lacking PDR1 and PDR3 efflux regulators | inhibition, % at 9.4 µM | 0.32% of 310,000 active | AID 504621;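 active means every replicate shows inhibition above about 80%, whatever the replicate mean, limit read from the data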;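 further: 0% = DMSO neutral controls and 100% = 20 µM radicicol positive controls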
DENV2 CPE rescue – protects cells from dengue virus 2 cytopathic effect | DENV2-infected cells, cytopathic effect rescue, plate reader | CPE inhibition, % at 9.99 µM | 1.7% of 350,000 active | AID 651640; in the data active means CPE inhibition above about 20%, passing the limit was not always enough; tested in BHK-21 cells;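 further: 0% = median of neutral control wells and 100% = median of positive control wells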
MLL AF4-AF9 inh – MLL-AF4/AF9 protein interaction inhibition. P42568. AlphaScreen, biotin-AF4 peptide binding to FLAG-AF9. inhibition, % at 10 µM. 0.47% of 350,000 active;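 active means every replicate reaching a set inhibition limit, whatever the replicate mean, cut at about 25% in these data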;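 further: 0% = plate neutral control median and 100% = total signal loss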
Target sequence (P42568 whole entry, looked up): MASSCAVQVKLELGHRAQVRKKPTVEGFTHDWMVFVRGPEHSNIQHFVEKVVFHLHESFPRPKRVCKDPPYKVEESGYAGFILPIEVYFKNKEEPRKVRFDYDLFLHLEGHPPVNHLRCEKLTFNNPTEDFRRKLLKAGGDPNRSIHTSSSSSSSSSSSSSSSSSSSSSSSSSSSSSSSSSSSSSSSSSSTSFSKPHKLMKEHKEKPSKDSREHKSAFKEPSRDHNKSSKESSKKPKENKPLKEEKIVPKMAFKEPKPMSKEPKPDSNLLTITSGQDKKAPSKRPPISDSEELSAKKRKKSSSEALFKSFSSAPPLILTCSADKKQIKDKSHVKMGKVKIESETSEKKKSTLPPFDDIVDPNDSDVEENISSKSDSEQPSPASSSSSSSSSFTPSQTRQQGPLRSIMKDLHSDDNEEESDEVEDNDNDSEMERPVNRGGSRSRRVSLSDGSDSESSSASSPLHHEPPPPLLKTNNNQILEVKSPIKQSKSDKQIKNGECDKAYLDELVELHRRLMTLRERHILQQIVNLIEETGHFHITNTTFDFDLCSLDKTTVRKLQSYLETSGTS
Cneo AK release – Cryptococcus neoformans lysis via adenylate kinase release | lysis activity, % at 15 µM | C. neoformans lysis, adenylate kinase release luminescence, 4 h; normalised: neutral wells 0, clomiphene wells 100 | 0.2% of 360,000 active;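 active means mean lysis activity across replicates of at least 80%, whatever share of replicates individually reach that level; inactive means mean lysis activity below 80%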
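Assay system: log-phase C. neoformans yeast / Quantity: yeast cell density of 5 × 10^6 cells/mL / Medium: fresh YPD growth medium / Compound: single dose / Timing: static 4 h at 37 °C with compound, 1 h detection / Measured by: adenylate kinase release luminescence / Read-out: lysis from increased AK signal / Benchmarks: Clomiphene as positive lysis control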
S100A4 inh HTS – inhibitors of human S100A4 binding to myosin IIA peptide | S100A4/TAMRA-MyoIIA peptide fluorescence polarization | inhibition, % at 10.7 µM | 0.14% of 360,000 active | AID 652163;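 active means mean inhibition of at least 70% across replicates, with every replicate also reaching that level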
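Material: S100A4 monomer protein / Buffer or medium: 50 mM HEPES pH 7.2, 10 mM CaCl2, 100 mM KCl / Times: 5 min incubation before reading / Benchmarks: neutral control DMSO, positive control TFP / Reagent: labelled myosin peptide probe, 5 nM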
An asterisk follows results filed as active; · = not tested or not shown. Rows were chosen to be rich in hits. Some 3.2% of all compounds tested hit in one or more screens of this group.

SMILES	Ecoli rRNA inh	PfHsp90 yeast 2	DENV2 CPE rescue	MLL AF4-AF9 inh	Cneo AK release	S100A4 inh HTS
CCC1(CC)NC(=O)N(CC(=O)OCC(=O)c2ccccc2OC)C1=O	1.9	2.3	2.5	-0.7	·	0.0
C[C@@H]1CN([C@@H](C)CO)C(=O)Cc2cc(NC(=O)Cc3cn(C)c4ccccc34)ccc2O[C@@H]1CN(C)Cc1ccc(C(F)(F)F)cc1	-0.5	·	77.0*	-5.4	58.8	1.9
C[C@@H]1CN([C@H](C)CO)C(=O)Cc2cc(NC(=O)c3ccncc3)ccc2O[C@H]1CN(C)C(=O)Nc1ccc(C(F)(F)F)cc1	1.2	·	22.8*	0.8	4.1	-30.9
COc1ccc(CCC(=O)NNC(=S)NCc2ccc(F)cc2)cc1	-29.1*	-2.6	·	-0.9	·	-5.6
C[C@@H]1CN([C@H](C)CO)C(=O)c2cc(NS(=O)(=O)c3cccs3)ccc2O[C@@H]1CN(C)S(=O)(=O)c1ccccc1	-2.5	·	2.6	-5.4	2.1	-0.2
O=C(CS(=O)(=O)c1ccccc1)N1CCN(c2ccccc2)CC1	12.2	14.0	103.1*	-0.3	-0.6	-2.0
CC(C)c1cn(CC[C@H]2CC[C@H](NC(=O)C3CC3)[C@H](CO)O2)nn1	1.1	·	61.9*	2.3	-21.3	4.2
COC(=O)C1=C(C)NC(=O)CC1c1ccc(C(=O)OC)cc1 (configuration not stated)	·	11.7	·	·	-16.9	·
COC(=O)c1sccc1NC(=O)C1CC(C)=C(C)CC1C(=O)O (configuration not stated)	-5.3	-4.7	2.4	30.2*	·	-10.1
O=C(C[C@@H]1C[C@H]2c3cc(NC(=O)Nc4ccccc4F)ccc3O[C@H]2[C@H](CO)O1)NC1CCCC1	-8.3	·	-11.4	-4.5	0.6	-33.0
C[C@@H]1CN([C@@H](C)CO)C(=O)c2cccc(NC(=O)c3nc4ccccc4s3)c2O[C@@H]1CN(C)Cc1ccncc1	-7.3	·	-9.3	4.9	0.3	54.9
C[C@@H]1CN([C@H](C)CO)C(=O)c2cc(N(C)C)ccc2O[C@H]1CN(C)Cc1ccc(Oc2ccccc2)cc1	-2.1	·	4.8	39.8*	-4.6	4.4
C[C@H]1CN([C@@H](C)CO)S(=O)(=O)c2ccc(-c3ccccc3F)cc2O[C@@H]1CN(C)Cc1cccnc1	-56.6	·	2.9	7.5	1.8	17.6
Nc1[nH]c(C(=O)c2ccc(Br)cc2)c(-c2ccncc2)c1C(=O)NCCc1c[nH]c2ccccc12	·	·	20.2*	·	·	9.1
CCc1ccc(NC(=O)CN(C)S(=O)(=O)c2ccc3[nH]c(=O)oc3c2)cc1	·	-12.8	·	·	-2.5	·
C[C@H](CO)N1C[C@H](C)[C@@H](CN(C)CC2CC2)OCCCC[C@H](C)Oc2ccc(NC(=O)CCC(F)(F)F)cc2C1=O	7.6	·	1.0	-6.8	13.8	1.4
O=C(O)C[C@@H]1C[C@@H]2c3cc(NC(=O)Nc4ccc(F)cc4)ccc3O[C@@H]2[C@H](CO)O1	2.1	·	2.2	-5.2	10.8	1.8
CC(=O)N1[C@@H](CO)[C@@H](c2ccccc2)C12CN(C(=O)c1ccc3c(c1)OCO3)C2	0.8	·	-4.5	-2.8	·	-26.1
COC(=O)[C@H](Cc1ccccc1)NCCCn1cnc(C(=O)Nc2ccc(C)c(C)c2)n1	-35.0*	-2.2	-10.9	0.3	-2.4	-0.3
CCCCCC[n+]1ccccc1/C=C/c1ccc(N(C)C)cc1	-54.2	·	-1.4	18.7	-1.6	92.9*
Cc1cccc(C)c1NC(=O)C1(C)CSCC(=O)N1Cc1cccc(C(F)(F)F)c1 (configuration not stated)	-5.8	·	34.1*	·	·	-4.9
C/C=C(\C)C(=O)Nc1cccc(C2=NOC3(C2)C[C@@H](C(N)=O)N(C(=O)c2ccccc2C(=O)c2ccccc2)C3)c1 (some centres not stated)	-9.0	-4.3	22.7*	-11.6	-0.4	-11.1
Cc1ccc(S(=O)(=O)N(C)[C@H]2C[C@H]3c4cc(-c5ccc6c(c5)OCO6)ccc4CCN3C[C@H]2[C@H](C)O)cc1	28.7	·	32.2*	·	·	-8.1
CCC(CNc1cc(OC)cc2cccnc12)NC1CCCCC1 (configuration not stated)	44.0	12.1	8.3	55.7*	·	139.9*
